# Test results: ChEMBL document CHEMBL4433211, “Discovery of the First-in-Class GSK-3β/HDAC Dual Inhibitor as Disease-Modifying Agent To Combat Alzheimer's Disease” (ACS Med Chem Lett, 2019)
# The source made the active and inactive calls. The rule behind the calls is not given here.
# Tests used:
# [1] = target: T1, Glycogen synthase kinase-3 beta (Homo sapiens, UniProt P49841); assay: Inhibition of human recombinant GSK3beta using GSM as substrate incubated for 30 mins by luminescence based assay
# Target sequence in this assay (P49841 whole entry): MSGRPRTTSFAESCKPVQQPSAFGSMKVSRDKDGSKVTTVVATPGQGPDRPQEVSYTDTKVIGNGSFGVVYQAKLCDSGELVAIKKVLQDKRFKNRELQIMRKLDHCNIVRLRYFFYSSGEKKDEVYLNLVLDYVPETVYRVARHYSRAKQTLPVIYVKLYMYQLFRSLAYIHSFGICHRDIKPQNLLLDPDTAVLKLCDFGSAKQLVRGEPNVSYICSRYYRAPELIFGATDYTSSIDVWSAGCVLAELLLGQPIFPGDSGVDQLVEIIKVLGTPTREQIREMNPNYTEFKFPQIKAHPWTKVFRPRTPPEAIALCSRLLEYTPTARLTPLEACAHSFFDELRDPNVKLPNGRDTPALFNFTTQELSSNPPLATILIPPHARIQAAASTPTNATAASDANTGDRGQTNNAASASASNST
# Histone deacetylase 1 = Histone deacetylase 1 (Homo sapiens, UniProt Q13547); assay: Inhibition of human recombinant his tagged HDAC1 expressed in baculovirus infected […] insect cells using tertbutyloxycarbonyl (Boc)-(Ac)-Lys-7-amino-4-methylcoumarin as substrate incubated for 1 hr by fluorescence based assay
# [2] = target: T2, Protein deacetylase HDAC6 (Homo sapiens, UniProt Q9UBN7); assay: Inhibition of human recombinant his tagged HDAC6 expressed in baculovirus infected […] insect cells using batcp as substrate incubated for 1 hr by fluorescence based assay
# T2 sequence (Q9UBN7 whole entry): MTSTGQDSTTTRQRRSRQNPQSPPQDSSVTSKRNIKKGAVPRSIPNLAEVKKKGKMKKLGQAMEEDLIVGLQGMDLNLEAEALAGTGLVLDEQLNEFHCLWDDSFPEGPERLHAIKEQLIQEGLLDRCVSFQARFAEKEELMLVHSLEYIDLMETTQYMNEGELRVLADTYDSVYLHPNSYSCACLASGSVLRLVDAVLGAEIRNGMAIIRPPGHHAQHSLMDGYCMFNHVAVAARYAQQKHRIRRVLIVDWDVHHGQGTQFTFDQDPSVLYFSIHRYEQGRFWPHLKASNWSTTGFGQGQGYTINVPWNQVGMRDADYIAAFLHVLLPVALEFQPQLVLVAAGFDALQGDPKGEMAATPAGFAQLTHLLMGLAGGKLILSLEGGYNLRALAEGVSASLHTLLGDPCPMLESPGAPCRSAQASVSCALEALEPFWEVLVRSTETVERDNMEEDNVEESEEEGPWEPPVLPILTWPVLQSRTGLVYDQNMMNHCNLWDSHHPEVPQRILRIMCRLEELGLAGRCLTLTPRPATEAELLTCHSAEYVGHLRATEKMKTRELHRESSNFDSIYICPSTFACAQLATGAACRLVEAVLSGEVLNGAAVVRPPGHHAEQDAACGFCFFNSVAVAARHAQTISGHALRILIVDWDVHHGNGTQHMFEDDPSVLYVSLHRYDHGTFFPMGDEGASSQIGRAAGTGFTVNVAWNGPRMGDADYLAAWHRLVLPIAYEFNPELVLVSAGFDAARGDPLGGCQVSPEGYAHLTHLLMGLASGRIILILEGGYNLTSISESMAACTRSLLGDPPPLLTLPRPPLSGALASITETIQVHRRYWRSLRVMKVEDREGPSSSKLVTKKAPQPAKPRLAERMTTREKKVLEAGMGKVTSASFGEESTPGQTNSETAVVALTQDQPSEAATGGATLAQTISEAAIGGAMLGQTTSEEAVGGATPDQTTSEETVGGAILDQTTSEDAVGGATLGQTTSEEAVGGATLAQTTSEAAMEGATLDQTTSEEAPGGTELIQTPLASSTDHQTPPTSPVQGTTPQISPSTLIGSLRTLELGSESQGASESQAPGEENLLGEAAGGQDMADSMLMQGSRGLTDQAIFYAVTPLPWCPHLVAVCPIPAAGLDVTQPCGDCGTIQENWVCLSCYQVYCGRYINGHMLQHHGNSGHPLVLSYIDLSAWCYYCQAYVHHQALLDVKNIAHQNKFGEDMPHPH
# [3] = target: T1, Glycogen synthase kinase-3 beta; assay: Inhibition of GSK3beta in human SH-SY5Y cells assessed as reduction in copper-induced tau hyperphosphorylation at 10 mM preincubated for 1 hr followed by copper addition and measured after 26 hrs by ELISA; type: cell-based; details: in the assay text read “16 hrs” for “26 hrs”
# Method in brief: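 Differentiated SH-SY5Y cells pretreated 1 h with test agent (LiCl 10 mM reference; compounds 10 μM), then copper 400 μM for 16 h; cells scraped, phospho-tau quantified by immunoenzymatic assay at 450 nm; mean ± SEM.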
# Target sequence in this assay (P49841 whole entry, looked up): as the sequence (P49841 whole entry) above
# Chain of Histone deacetylase 1 (Q13547 whole entry): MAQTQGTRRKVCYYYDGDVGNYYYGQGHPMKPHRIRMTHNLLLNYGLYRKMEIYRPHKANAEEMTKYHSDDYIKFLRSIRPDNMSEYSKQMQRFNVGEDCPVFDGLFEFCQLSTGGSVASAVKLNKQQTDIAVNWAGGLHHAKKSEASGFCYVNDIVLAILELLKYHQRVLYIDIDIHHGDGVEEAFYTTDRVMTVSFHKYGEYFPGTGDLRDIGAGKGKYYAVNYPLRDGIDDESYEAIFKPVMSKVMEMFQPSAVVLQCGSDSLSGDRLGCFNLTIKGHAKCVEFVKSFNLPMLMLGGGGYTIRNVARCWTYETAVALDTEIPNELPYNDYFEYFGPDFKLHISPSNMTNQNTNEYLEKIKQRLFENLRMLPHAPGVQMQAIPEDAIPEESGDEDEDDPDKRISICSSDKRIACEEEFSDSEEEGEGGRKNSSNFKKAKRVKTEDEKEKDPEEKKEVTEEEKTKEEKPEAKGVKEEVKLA
IC50 [1] [µM],IC50 (Histone deacetylase 1) [µM],IC50 [2] [µM],inhibition [3],SMILES
4.11,5.02,14.7,,O=C(CCCCNC(=S)Nc1ccc2c(c1)C(=O)NC2=O)NO
9.85,2.24,12.6,,O=C(CCCNC(=S)Nc1ccc2c(c1)C(=O)NC2=O)NO
,,,Active,[Cl-].[Li+]
20,3.75,18.1,,O=C(CCNC(=S)Nc1ccc2c(c1)C(=O)NC2=O)NO
